Laboratory results reported in ChEMBL document CHEMBL1139460 (J Med Chem, 2005).
Calls of active or inactive are those of the source. No cut-off for these calls is given here.

Legend:
[1] = target: T1, GABA-A receptor; alpha-3/beta-3/gamma-2 (Homo sapiens, UniProt P18507+P28472+P34903); assay: Displacement of [3H]Ro 15-1788 from human recombinant GABAA alpha-3-beta-3-gamma-2 receptor expressed in L(tk-) cells; format: cell-based
T1 sequence (P18507 whole entry): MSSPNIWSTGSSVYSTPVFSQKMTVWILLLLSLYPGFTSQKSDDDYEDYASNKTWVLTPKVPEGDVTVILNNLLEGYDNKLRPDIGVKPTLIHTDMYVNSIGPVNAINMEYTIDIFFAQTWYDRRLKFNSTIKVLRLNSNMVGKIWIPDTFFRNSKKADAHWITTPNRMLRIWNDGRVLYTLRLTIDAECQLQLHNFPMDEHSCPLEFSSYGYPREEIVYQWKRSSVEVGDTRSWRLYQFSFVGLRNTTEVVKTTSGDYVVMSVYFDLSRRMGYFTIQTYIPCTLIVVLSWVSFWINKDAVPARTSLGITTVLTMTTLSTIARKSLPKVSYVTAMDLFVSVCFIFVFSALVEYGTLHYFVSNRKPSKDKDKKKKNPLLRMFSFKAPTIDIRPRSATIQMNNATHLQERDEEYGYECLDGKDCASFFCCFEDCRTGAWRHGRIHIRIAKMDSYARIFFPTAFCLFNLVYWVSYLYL
T1 sequence (P28472 whole entry): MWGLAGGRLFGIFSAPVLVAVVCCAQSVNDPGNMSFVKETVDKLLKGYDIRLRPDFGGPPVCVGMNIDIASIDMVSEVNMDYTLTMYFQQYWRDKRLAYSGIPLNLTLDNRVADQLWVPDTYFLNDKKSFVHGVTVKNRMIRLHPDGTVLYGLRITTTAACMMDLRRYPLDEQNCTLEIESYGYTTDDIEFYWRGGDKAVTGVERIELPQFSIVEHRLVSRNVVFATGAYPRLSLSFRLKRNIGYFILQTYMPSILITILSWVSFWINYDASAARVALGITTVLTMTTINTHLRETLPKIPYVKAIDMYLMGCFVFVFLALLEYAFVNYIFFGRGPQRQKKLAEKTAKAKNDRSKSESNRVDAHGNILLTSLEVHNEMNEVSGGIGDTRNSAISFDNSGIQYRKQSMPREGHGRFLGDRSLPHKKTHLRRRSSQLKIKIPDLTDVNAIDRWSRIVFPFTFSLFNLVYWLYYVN
T1 sequence (P34903 whole entry): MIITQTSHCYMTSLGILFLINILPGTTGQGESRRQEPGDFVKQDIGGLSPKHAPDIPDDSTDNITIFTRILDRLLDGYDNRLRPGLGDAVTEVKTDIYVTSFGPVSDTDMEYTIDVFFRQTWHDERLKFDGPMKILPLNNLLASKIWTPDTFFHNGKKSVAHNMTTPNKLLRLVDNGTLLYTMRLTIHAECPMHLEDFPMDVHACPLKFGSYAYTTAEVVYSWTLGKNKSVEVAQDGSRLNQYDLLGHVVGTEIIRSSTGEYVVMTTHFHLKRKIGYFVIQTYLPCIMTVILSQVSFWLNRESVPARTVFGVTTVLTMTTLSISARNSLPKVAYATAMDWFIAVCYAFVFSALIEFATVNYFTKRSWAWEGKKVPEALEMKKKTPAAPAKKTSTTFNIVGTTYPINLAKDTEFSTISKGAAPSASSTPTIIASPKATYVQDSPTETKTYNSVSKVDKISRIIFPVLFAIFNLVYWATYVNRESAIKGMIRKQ

[2] = target: T2, GABA-A receptor; alpha-3/beta-3/gamma-2 (Homo sapiens) (UniProt P18507+P28472+P34903); assay: Efficacy at human recombinant GABAA alpha-3-beta-3-gamma-2 receptor expressed in L(tk-) cells by two electrode voltage clamp method relative to GABA; format: cell-based
How it was run: (§1)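 Receptors stably expressed in L(tk-) fibroblasts; percent modulation of the submaximal (EC20) GABA response, multiple drug concentrations assessed.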

[3] = target: T3, GABA-A receptor; alpha-1/beta-3/gamma-2 (Homo sapiens) (UniProt P14867+P18507+P28472); assay: Efficacy at human recombinant GABAA alpha-1-beta-3-gamma-2 receptor expressed in L(tk-) cells by two electrode voltage clamp method relative to GABA; format: cell-based; how it was run: as §1
[4] = target: T4, GABA-A receptor; alpha-1/beta-3/gamma-2 (Homo sapiens, UniProt P14867+P18507+P28472); assay: Displacement of [3H]Ro 15-1788 from human recombinant GABAA alpha-1-beta-3-gamma-2 receptor expressed in L(tk-) cells; format: cell-based
T4 sequence (P14867 whole entry): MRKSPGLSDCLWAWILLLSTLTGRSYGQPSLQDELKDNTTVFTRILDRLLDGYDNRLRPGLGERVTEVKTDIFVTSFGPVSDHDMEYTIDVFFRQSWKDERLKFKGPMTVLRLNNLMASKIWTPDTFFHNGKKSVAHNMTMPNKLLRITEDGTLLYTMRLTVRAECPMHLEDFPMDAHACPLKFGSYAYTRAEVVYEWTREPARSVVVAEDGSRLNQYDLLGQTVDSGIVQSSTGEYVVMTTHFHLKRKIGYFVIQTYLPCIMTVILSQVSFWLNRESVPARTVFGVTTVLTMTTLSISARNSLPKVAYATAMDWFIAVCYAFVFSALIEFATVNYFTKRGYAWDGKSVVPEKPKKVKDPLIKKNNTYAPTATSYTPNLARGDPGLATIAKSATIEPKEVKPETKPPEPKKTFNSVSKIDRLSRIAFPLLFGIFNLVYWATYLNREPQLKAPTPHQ
T4 sequence (P18507 whole entry): T1 sequence (P18507 whole entry)
T4 sequence (P28472 whole entry): T1 sequence (P28472 whole entry)

[5] = target: T5, GABA-A receptor; alpha-2/beta-3/gamma-2 (Homo sapiens, UniProt P18507+P28472+P47869); assay: Displacement of [3H]Ro 15-1788 from human recombinant GABAA alpha-2-beta-3-gamma-2 receptor expressed in L(tk-) cells; format: cell-based
T5 sequence (P18507 whole entry): T1 sequence (P18507 whole entry)
T5 sequence (P28472 whole entry): T1 sequence (P28472 whole entry)
T5 sequence (P47869 whole entry): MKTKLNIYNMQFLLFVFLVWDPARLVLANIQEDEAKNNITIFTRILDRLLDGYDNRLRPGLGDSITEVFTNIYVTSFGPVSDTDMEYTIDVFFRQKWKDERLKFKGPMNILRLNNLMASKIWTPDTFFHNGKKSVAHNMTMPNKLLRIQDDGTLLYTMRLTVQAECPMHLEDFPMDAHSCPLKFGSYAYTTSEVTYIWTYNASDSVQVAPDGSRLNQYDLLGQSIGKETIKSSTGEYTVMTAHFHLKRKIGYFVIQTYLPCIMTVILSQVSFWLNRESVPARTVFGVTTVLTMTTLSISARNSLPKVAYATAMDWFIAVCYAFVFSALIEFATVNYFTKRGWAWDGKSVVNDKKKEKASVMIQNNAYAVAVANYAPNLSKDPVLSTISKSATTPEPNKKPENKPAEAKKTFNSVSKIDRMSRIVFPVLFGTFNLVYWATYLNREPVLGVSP

[6] = target: T2, GABA-A receptor; alpha-3/beta-3/gamma-2 (Homo sapiens); assay: Efficacy at human recombinant GABAA alpha-3-beta-3-gamma-2 receptor expressed in Xenopus laevis oocytes by two electrode voltage clamp method relative to GABA; format: cell-based; settings: Oocyte
[7] = target: T3, GABA-A receptor; alpha-1/beta-3/gamma-2 (Homo sapiens); assay: Efficacy at human recombinant GABAA alpha-1-beta-3-gamma-2 receptor expressed in Xenopus laevis oocytes by two electrode voltage clamp method relative to GABA; format: cell-based; settings: Oocyte
[8] = target: T6, GABA-A receptor; alpha-2/beta-3/gamma-2 (Homo sapiens) (UniProt P18507+P28472+P47869); assay: Efficacy at human recombinant GABAA alpha-2-beta-3-gamma-2 receptor expressed in Xenopus laevis oocytes by two electrode voltage clamp method relative to GABA; format: cell-based; settings: Oocyte
How it was run: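 Human α2β3γ2 GABA-A receptors were transiently expressed in Xenopus oocytes and recorded by two-electrode voltage clamp. […] Efficacy is the percent modulation of the submaximal GABA EC20 ion current.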

[9] = target: T6, GABA-A receptor; alpha-2/beta-3/gamma-2 (Homo sapiens); assay: Efficacy at human recombinant GABAA alpha-2-beta-3-gamma-2 receptor expressed in L(tk-) cells by two electrode voltage clamp method relative to GABA; format: cell-based; how it was run: as §1
[10] = Half life in dog; format: ADME, organism-based, Canis lupus familiaris; settings: in vivo
Rattus norvegicus [11] = assay: Sedative effect in orally dosed rat at by chain-pulling assay; format: functional, organism-based
Rattus norvegicus [12] = assay: Receptor occupancy at GABAA receptor in rat at 30 mg/kg, po; format: functional
Mus musculus = assay: Receptor occupancy in vivo by displacement of [3H]Ro 15-1788 binding from GABAA receptor in orally dosed Swiss Webster mouse; format: functional; settings: po, read-out: ID50 (the source's name)
Rattus norvegicus [13] = assay: Anxiolytic effect in rat at 1 mg/kg, po by anxiolytic assay; format: functional, organism-based; set-up: dose 1 mg/kg
Rattus norvegicus [14] = assay: Anxiolytic effect in rat at 3 mg/kg, po by anxiety assay; format: functional, organism-based; set-up: dose 3 mg/kg
[15] = Bioavailability in dog; format: ADME, organism-based, Canis lupus familiaris; settings: in vivo
[16] = Half life in rat; format: ADME, organism-based; settings: in vivo
[17] = Bioavailability in rat; format: ADME, organism-based; settings: in vivo
Rattus norvegicus [18] = assay: Receptor occupancy at GABAA receptor in rat at 1 mg/kg, po; format: functional
Rattus norvegicus [19] = assay: Receptor occupancy at GABAA receptor in rat at 3 mg/kg, po; format: functional

Cn1ncnc1COc1nn2c(-c3ccccc3)nnc2cc1C1CCCC1
Ki [1]: 0.34 nM | Efficacy [2]: 63% | Efficacy [3]: 47% | Ki [4]: 0.38 nM | Ki [5]: 0.73 nM

Cn1ncnc1COc1nn2c(-c3ccccc3)nnc2cc1C1CCCCC1
Ki [1]: 4.8 nM | Efficacy [6]: 109% | Ki [4]: 6.2 nM | Efficacy [7]: 65% | Ki [5]: 14 nM

Cn1ncnc1COc1nn2c(-c3ccccc3)nnc2cc1-c1ccccc1
Ki [1]: 1.2 nM | Efficacy [6]: 115% | Ki [4]: 0.78 nM | Efficacy [7]: 94% | Ki [5]: 2.6 nM

c1ccc(-c2cc3nnc(-c4ccccc4)n3nc2OCc2ccccn2)cc1
Ki [1]: 1.8 nM | Efficacy [6]: 77% | Ki [4]: 1.1 nM | Efficacy [7]: 80% | Ki [5]: 2.9 nM

CN1C(=O)CN=C(c2ccccc2)c2cc(Cl)ccc21
Efficacy [8]: 115%

c1ccc(-c2nnc3c4c(c(OCc5ccccn5)nn23)C2CCC4CC2)cc1
Ki [1]: 12 nM | Efficacy [8]: 23% | Efficacy [6]: 38% | Efficacy [7]: 51%

Cn1ncnc1COc1nn2c(-c3ccccc3)nnc2cc1C1CCC1
Ki [1]: 0.17 nM | Efficacy [9]: 41% | Efficacy [2]: 72% | Efficacy [3]: 27% | Ki [4]: 0.23 nM | Ki [5]: 0.25 nM

CCn1ncnc1COc1nn2c(-c3ccccc3F)nnc2cc1C(C)(C)C [MK-0777]
half-life [10]: 90 min | Activity (Rattus norvegicus [11]): inactive | Activity (Rattus norvegicus [12]): 99% | ED50 (Mus musculus): 0.42 mg/kg | Activity (Rattus norvegicus [13]): Active | Ki [1]: 0.2 nM | Activity (Rattus norvegicus [14]): Active | bioavailability [15]: 53% | half-life [16]: 84 min | bioavailability [17]: 35% | Activity (Rattus norvegicus [18]): 70% | Activity (Rattus norvegicus [19]): 88% | Ki [4]: 0.27 nM | Ki [5]: 0.31 nM

Cn1ncnc1COc1nn2c(-c3ccccc3)nnc2cc1C(C)(C)C
Ki [1]: 0.14 nM | Efficacy [2]: 34% | Efficacy [3]: 0% | Ki [4]: 0.36 nM

Cc1ccc(-c2nc3ccc(C)cn3c2CC(=O)N(C)C)cc1
Efficacy [8]: 123% | Efficacy [7]: 160%
